Assay results published in ChEMBL document CHEMBL3085707, “Solution-phase microwave assisted parallel synthesis of N,N'-disubstituted thioureas derived from benzoic acid: biological evaluation and molecular docking studies” (Eur J Med Chem, 2013).
Active and inactive are the calls of the source. The calls are words filed in the database; no cut-off is given here.

How the values were obtained:
Aspergillus niger = test: Antifungal activity against Aspergillus niger after 24 to 48 hrs by agar well diffusion method; format: functional
Summary of the method: (§1)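 Agar well diffusion: 20 mL inoculum added to molten potato dextrose agar and pour-plated, with 6 mm wells cut by cork borer after setting. Inhibition zone measured in mm and scored from + (<1 mm) to ++++ (>6 mm). 2% DMSO in screen medium was the negative control; fluconazole and terbinafine were separate positive controls.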

Urease = Urease (Canavalia ensiformis, UniProt P07374); test: Inhibition of jack bean urease assessed as ammonia production after 30 mins by indophenol method
Chain of Urease (P07374 whole entry): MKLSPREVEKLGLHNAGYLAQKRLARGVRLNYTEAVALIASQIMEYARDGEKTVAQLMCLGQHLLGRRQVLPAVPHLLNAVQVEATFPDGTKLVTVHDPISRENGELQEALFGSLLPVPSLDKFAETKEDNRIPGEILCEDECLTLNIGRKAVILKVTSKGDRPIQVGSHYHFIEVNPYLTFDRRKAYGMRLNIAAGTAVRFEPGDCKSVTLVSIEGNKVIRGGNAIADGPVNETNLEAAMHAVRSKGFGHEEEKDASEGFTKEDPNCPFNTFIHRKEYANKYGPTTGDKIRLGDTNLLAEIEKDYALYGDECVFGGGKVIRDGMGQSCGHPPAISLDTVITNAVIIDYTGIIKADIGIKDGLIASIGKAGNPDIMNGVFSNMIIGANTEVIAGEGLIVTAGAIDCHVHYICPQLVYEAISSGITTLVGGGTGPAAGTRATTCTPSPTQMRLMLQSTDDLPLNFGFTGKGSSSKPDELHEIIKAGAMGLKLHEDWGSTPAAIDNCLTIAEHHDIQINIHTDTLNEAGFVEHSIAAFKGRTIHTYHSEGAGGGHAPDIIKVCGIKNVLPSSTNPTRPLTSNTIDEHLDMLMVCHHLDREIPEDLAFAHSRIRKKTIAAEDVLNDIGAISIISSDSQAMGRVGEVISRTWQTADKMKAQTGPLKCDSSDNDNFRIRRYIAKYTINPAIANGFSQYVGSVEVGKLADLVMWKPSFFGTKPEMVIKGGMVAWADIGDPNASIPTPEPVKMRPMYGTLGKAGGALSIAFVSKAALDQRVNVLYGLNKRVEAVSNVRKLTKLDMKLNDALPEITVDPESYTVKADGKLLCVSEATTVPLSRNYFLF
Summary of the method: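 Indophenol (Weatherburn) ammonia read-out. Enzyme (5 U/mL) and test compound in buffer of 100 mM urea, 1 mM EDTA, 10 mM K2HPO4 and 10 mM […] at pH 8.2, incubated 30 min at 37 °C. Phenol and alkali reagents (NaOH, 0.1% active chloride NaOCl) then added; absorbance read by microplate reader. Run in triplicate; thiourea and acetohydroxamic acid as reference inhibitors.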

Candida tropicalis = test: Antifungal activity against Candida tropicalis after 24 to 48 hrs by agar well diffusion method; format: functional; summary of the method: as §1
[1] = test system: Radical scavenging activity; test: Antioxidant activity assessed as DPPH free radical scavenging activity after 30 mins; format: functional
Saccharomyces cerevisiae = test: Antifungal activity against Saccharomyces cerevisiae after 24 to 48 hrs by agar well diffusion method; format: functional; summary of the method: as §1
Aspergillus flavus = test: Antifungal activity against Aspergillus flavus after 24 to 48 hrs by agar well diffusion method; format: functional; summary of the method: as §1
[2] = test system: Radical scavenging activity; test: Antioxidant activity assessed as DPPH free radical scavenging activity at 1 mM after 30 mins; format: functional
[3] = target: Urease (Canavalia ensiformis) (UniProt P07374); test: Competitive inhibition of jack bean urease by Lineweaver-Burk plot analysis
Chain of Urease (Canavalia ensiformis) (P07374 whole entry, looked up): as the sequence (P07374 whole entry) above
Summary of the method: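 Urease kinetics by the Weatherburn method: buffer of 100 mM urea, 1 mM EDTA, 10 mM K2HPO4 and 10 mM […] at pH 8.2, with enzyme at 5 U/mL and inhibitor, incubated 30 min at 37 °C. Inhibitor was used at 0, 0.05 and 0.5 mM. Vmax and Km were taken from Lineweaver-Burk plots.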

Row | SMILES | inhibition zone (IZ) (Aspergillus niger) | IC50 (Urease) [µM] | inhibition zone (IZ) (Candida tropicalis) | IC50 [1] [µM] | inhibition zone (IZ) (Saccharomyces cerevisiae) | inhibition zone (IZ) (Aspergillus flavus) | inhibition [2] [%] | inhibition [3]
1 | O=C(NC(=S)Nc1cc(Cl)ccc1Cl)c1ccccc1 | <1 mm | 4.54 | <1 mm | 30.7 | <1 mm | <1 mm |  | 
2 | O=C(NC(=S)Nc1ccccc1Cl)c1ccccc1 | <1 mm | 41.2 | <1 mm |  | <1 mm | <1 mm | 26 | 
3 | O=C(NC(=S)Nc1cc(Cl)cc(Cl)c1)c1ccccc1 | <1 mm | 18.4 | <1 mm | 27 | <1 mm | <1 mm |  | 
4 | O=C(NC(=S)Nc1cccc(C(F)(F)F)c1)c1ccccc1 | 3 mm | 39.6 | 1 mm |  | 3 mm | 1 mm | 34 | 
5 | O=C(NC(=S)Nc1cccc(Cl)c1)c1ccccc1 | <1 mm | 27.3 | <1 mm |  | <1 mm | <1 mm | 21 | 
6 | O=C(NC(=S)NCc1ccccc1)c1ccccc1 | inactive | 27.4 | inactive |  | inactive | inactive | 22 | 
7 | O=C(NC(=S)Nc1c(Cl)cccc1Cl)c1ccccc1 | 1 mm | 4.27 | 1 mm |  | 1 mm | 1 mm | 29 | 
8 | NC(N)=S [THIOUREA] |  | 22.3 |  |  |  |  |  | 
9 | O=C(NC(=S)Nc1cccc(Cl)c1Cl)c1ccccc1 | <1 mm | 32.2 | <1 mm | 29.5 | <1 mm | <1 mm |  | 
10 | O=C(NC(=S)Nc1ccc(C(F)(F)F)cc1)c1ccccc1 | 3 mm | 12.2 | 3 mm | 114 | 3 mm | 3 mm |  | 
11 | O=C(NC(=S)Nc1ccc(F)cc1)c1ccccc1 | 3 mm | 41.2 | 3 mm |  | 3 mm | 3 mm | 31 | 
12 | O=C(NC(=S)Nc1cccc(F)c1)c1ccccc1 | 1 mm | 3.52 | <1 mm |  | 1 mm | <1 mm | 38 | 
13 | CCCOC(=O)c1cc(O)c(O)c(O)c1 [PROPYL GALLATE] |  |  |  | 40.8 |  |  |  | 
14 | O=C(NC(=S)Nc1ccc(Cl)cc1)c1ccccc1 | 1 mm | 35.3 | 1 mm | 265 | 1 mm | 1 mm |  | 
15 | COc1cccc(NC(=S)NC(=O)c2ccccc2)c1 | 3 mm | 12.8 | 3 mm | 805 | 3 mm | 3 mm |  | 
16 | O=C(NC(=S)Nc1ccccc1C(F)(F)F)c1ccccc1 | 1 mm | 38.2 | 3 mm |  | 1 mm | 3 mm | 38 | 

Row | SMILES | inhibition zone (IZ) (Aspergillus niger) | IC50 (Urease) [µM] | inhibition zone (IZ) (Candida tropicalis) | IC50 [1] [µM] | inhibition zone (IZ) (Saccharomyces cerevisiae) | inhibition zone (IZ) (Aspergillus flavus) | inhibition [2] [%] | inhibition [3]
17 | O=C(NC(=S)Nc1c(Cl)cc(Cl)cc1Cl)c1ccccc1 | 3 mm | 1.67 | 3 mm |  | 3 mm | 3 mm | 19 | Active
18 | Cc1cc(C)c(NC(=S)NC(=O)c2ccccc2)c(C)c1 | <1 mm | 8.11 | 1 mm |  | <1 mm | 1 mm | 24 | 
19 | COc1ccc(O)c(C(C)(C)C)c1.COc1ccc(O)cc1C(C)(C)C [BUTYLATED HYDROXYANISOLE] |  |  |  | 28.2 |  |  |  | 
20 | Cc1ccc(NC(=S)NC(=O)c2ccccc2)cc1 | 1 mm | 6.23 | 1 mm | 23.3 | 1 mm | 1 mm |  | 
21 | O=C(NC(=S)NCc1ccccc1Cl)c1ccccc1 | <1 mm | 35.3 | <1 mm |  | <1 mm | <1 mm | 36 | 
22 | Cc1cccc(NC(=S)NC(=O)c2ccccc2)c1C | <1 mm | 3.17 | <1 mm |  | <1 mm | <1 mm | 27 | 
23 | O=C(NC(=S)Nc1c(Cl)c(Cl)cc(Cl)c1Cl)c1ccccc1 | 3 mm | 74.9 | 3 mm |  | 3 mm | 3 mm | 31 | 
24 | O=C(NC(=S)Nc1ccc(Cl)cc1Cl)c1ccccc1 | 3 mm | 13.2 | 1 mm | 240 | 3 mm | 1 mm |  | 
25 | O=C(NC(=S)NC1CCCCC1)c1ccccc1 | <1 mm | 53.2 | <1 mm |  | <1 mm | <1 mm | 28 | 
26 | OC(Cn1cncn1)(Cn1cncn1)c1ccc(F)cc1F [FLUCONAZOLE] | 3 mm |  | 3 mm |  | 3 mm | 3 mm |  | 
27 | CCCCc1ccc(NC(=S)NC(=O)c2ccccc2)cc1 | <1 mm | 47.2 | <1 mm | 676 | <1 mm | <1 mm |  | 
28 | O=C(NC(=S)Nc1ccc(Cl)c(Cl)c1)c1ccccc1 | <1 mm | 5.51 | <1 mm | 70 | <1 mm | <1 mm |  | 
29 | O=C(NC(=S)Nc1ncccn1)c1ccccc1 | <1 mm | 8.21 | inactive | 276 | <1 mm | inactive |  | 
30 | CN(C/C=C/C#CC(C)(C)C)Cc1cccc2ccccc12 [TERBINAFINE] | 3 mm |  | 3 mm |  | 3 mm | 3 mm |  | 
31 | O=C(NC(=S)Nc1ccccc1)c1ccccc1 [N-(PHENYLCARBAMOTHIOYL)BENZAMIDE] | inactive | 14.1 | inactive | 769 | inactive | inactive |  | 
